According to publication PMC8276234 (Journal of medicinal chemistry, 2019):

How the values were obtained:
[1] = tested on: A172 cells; experiment: Transwell migration assay; type: cell-based, human; conditions: 4 hours, 30 μM
Procedure, shortened: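 Treated A172 cells (1 x 10^5) were seeded into inserts with 8.0 µm PET membranes in serum-free medium. The lower well held DMEM with 10% FBS, and FBS-free wells served as control. After 4 h, cells were Giemsa-stained and 5 fields per well were imaged at 10X.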

[2] = tested on: U87MG; experiment: MTT growth inhibition assay, U87MG; type: cell-based, human; conditions: read-out: IC50, cytotoxicity U87MG, 72 hours, listed as 6 (BAP2)
Procedure, shortened: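 U87MG seeded at 5000 cells/well, incubated overnight at 37 °C and 5% CO2, then given test compound or vehicle for 72 h. MTT (3 mg/mL) was added for 4 h at 37 °C. Formazan was dissolved in DMSO with 15 min shaking at room temperature and read at 570 nm. Inhibition was calculated as [1-(At-Ab)/(Ac-Ab)]×100 against untreated and blank wells.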

[3] = target: T1, H256A PDI (Homo sapiens, UniProt P07237, H256A); experiment: Thermal shift assay, H256A PDI; type: binding; conditions: 100 μM
T1 sequence (P07237 18-508 H256A): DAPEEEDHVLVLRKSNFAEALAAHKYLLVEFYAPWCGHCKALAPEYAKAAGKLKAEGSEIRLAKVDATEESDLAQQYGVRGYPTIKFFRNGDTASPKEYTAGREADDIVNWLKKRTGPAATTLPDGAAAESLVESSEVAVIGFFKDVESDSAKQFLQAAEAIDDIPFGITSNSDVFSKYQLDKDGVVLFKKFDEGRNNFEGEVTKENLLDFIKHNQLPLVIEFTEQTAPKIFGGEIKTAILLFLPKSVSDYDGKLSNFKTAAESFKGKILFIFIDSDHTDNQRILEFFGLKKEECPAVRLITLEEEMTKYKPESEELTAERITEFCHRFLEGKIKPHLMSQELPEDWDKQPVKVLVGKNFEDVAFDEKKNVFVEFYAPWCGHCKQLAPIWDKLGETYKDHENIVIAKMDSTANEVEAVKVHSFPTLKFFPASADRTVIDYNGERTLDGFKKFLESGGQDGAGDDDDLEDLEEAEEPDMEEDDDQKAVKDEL
Procedure, shortened: (§1)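 Purified PDI (wild-type, C53S/C397S or H256A; 0.5 mg/mL in 50 mM Tris, pH 7.0) was mixed with compound in DMSO and ROX dye. Samples were heated from 25 to 99 °C at 1 °C/min. Boltzmann melting temperature was compared with the 5% DMSO control.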

[4] = target: b’ domain of PDI (Homo sapiens, UniProt P07237); experiment: ANS spectral scan; type: binding; conditions: 5 μM PDI, 100 μM compound
Chain of b’ domain of PDI (P07237 18-508): as the sequence (P07237 18-508 H256A) above, with A239H counted along it
Procedure, shortened: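 Human PDI was preincubated with 100 μM compound or matching DMSO in TBS at 37 °C for 1 h. ANS was then added, followed by 20 min in the dark at 25 °C. Fluorescence spectrum: Ex 370 nm, Em 400–700 nm.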

[5] = tested on: GBM cell; experiment: Combination with As2O3, GBM cell proliferation; type: cell-based
[6] = tested on: GRP78; experiment: Western blot, GRP78 expression; type: cell-based, human; conditions: U87MG cells; 20 μM (PACMA31 1.0 μM), 24 hours
Procedure, shortened: (§2)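 Treated U87MG cells were lysed by sonication in Tris/NaCl/Triton X-100/SDS buffer (pH 7.4) and spun at 13,500×g, 4 °C, 10 min. Protein was quantified by BCA. 30 μg per lane ran on 10% gels and transferred to PVDF. Primary antibodies were applied overnight at 4 °C. Fluorescent secondaries were imaged.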

[7] = target: wild-type PDI (Homo sapiens, UniProt P07237); experiment: Thermal shift assay, wild-type PDI; type: binding
Chain of wild-type PDI (P07237 18-508): as the sequence (P07237 18-508 H256A) above, with A239H counted along it
Procedure, shortened: as §1

[8] = target: T1, H256A PDI; experiment: PDI reductase assay, H256A mutant PDI; type: biochemical; conditions: 10 μM
Procedure, shortened: (§3)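 N-terminal His-tagged human PDI was expressed in E. coli BL21(DE3) pLysS with 1 mM IPTG for 4 h at 37 °C. It was purified on Ni-NTA and dialyzed into 100 mM sodium phosphate, 2 mM EDTA, pH 7.0. PDI (0.4 μM) was preincubated 1 h with compound in phosphate/EDTA buffer with 8 μM DTT. DTT (500 μM) and bovine insulin (130 μM) were then added at room temperature. Aggregation was read at 620 nm. Percent activity came from the 0–80 min change, corrected for DTT alone.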

[9] = target: C53S/C397S PDI (Homo sapiens, UniProt P07237, C397S/C53S); experiment: Thermal shift assay, C53S/C397S PDI; type: binding; conditions: 100 μM
Chain of C53S/C397S PDI (P07237 18-508 C53S/C397S): as the sequence (P07237 18-508 H256A) above, with C36S, A239H, C380S counted along it
Procedure, shortened: as §1

[10] = tested on: D54 cells; experiment: Clonogenic survival assay with ionizing radiation; type: cell-based; conditions: 1 μM, 0-6 Gy
Procedure, shortened: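 D54 monolayer cells (37 °C, 5% CO2, mycoplasma-tested, STR-authenticated) were irradiated at 0, 1, 2, 4 or 6 Gy and plated immediately at 200, 200, 400, 600 and 1000 cells/well. Test compounds (1 μM), reference inhibitor (0.05 μM) or DMSO were added. After 10–12 days, colonies were stained with 0.1% crystal violet.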

[11] = tested on: A172 cells; experiment: Wound healing assay; type: cell-based, human; conditions: 24 hours, BAP2 at 10 μM
Procedure, shortened: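 A172 cells were seeded at 50,000/well, grown overnight, then kept in serum-free DMEM for 24 h. A scratch was made and compounds added. Cells grew 24 h, until DMSO-control scratches closed, then were Giemsa-stained and imaged at 10X.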

[12] = target: PDI (Homo sapiens, UniProt P07237); experiment: PDI reductase assay after competition with N-acetyl cysteine; type: biochemical; conditions: compound 40 μM, 0, 1, 2 or 5 mM NAC
Chain of PDI (P07237 18-508): as the sequence (P07237 18-508 H256A) above, with A239H counted along it
Procedure, shortened: as §3

[13] = tested on: EIF2α; experiment: Western blot, phosphorylation of EIF2α; type: cell-based, human; conditions: U87MG and A172 cells; 20 μM (PACMA31 1.0 μM), 2 hours
Procedure, shortened: as §2

[14] = tested on: MMP9; experiment: Western blot of cell lysates, MMP9; type: cell-based, human; conditions: U87MG cells, 10 μM (PACMA31 0.25 μM), 48 hours
Procedure, shortened: as §2

[15] = tested on: MMP2; experiment: Gelatin zymography and Western blot of conditioned media; type: cell-based, human; conditions: U87MG cells, 10 μM (PACMA31 0.25 μM), 48 hours
Procedure, shortened: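 U87MG cells (0.5 x 10^6/well) attached overnight and were serum-starved 12 h before treatment. Cleared conditioned media (5 µg protein) ran on 10% SDS-PAGE with 0.1% gelatin. Gels were washed in 2.5% Triton X-100 Tris/CaCl2/ZnCl2 buffer, incubated overnight at 37 °C, then Coomassie R-250 stained and destained. Cleaved MMP2 in media was also assessed by Western blot.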

N#Cc1cccc(/C=C/C(=O)c2ccc(O)cc2)c1 [Compound 6, (E)-3-(3-(4-Hydroxyphenyl)-3-oxoprop-1-en-1-yl)benzonitrile]
transwell migration [1]: inhibited migration | IC50 [2]: 10.3 ± 2.3 µM | stabilization (thermal shift) in the H256A mutant [3]: abolished | effect on ANS fluorescence [4]: hindered the ability of ANS to fluoresce | inhibition of GBM cell proliferation in combination with As2O3 [5]: synergistically | expression of GRP78 [6]: increase in expression of GRP78 | increase of melting temperature ([7]; recombinant PDI, dose-dependent, up to 100 μM): more than 1 °C | activity against H256A mutant PDI [8]: abolished upon mutation | stabilization (thermal shift) in the C53S/C397S mutant [9]: but not the C53S/C397S mutant | synergy with ionizing radiation (IR) [10]: synergized with IR | wound healing / cell migration [11]: inhibited wound healing | activity after competition with N-acetyl cysteine (NAC) ([12]; listed as BAP2): unaffected by up to 5 mM NAC

C#CC(=O)N(c1ccc(OC)cc1OC)C(C(=O)NCC(=O)OCC)c1cccs1 (centres unmarked) [PACMA31, reference compound]
transwell migration [1]: inhibited migration | effect on ANS fluorescence [4]: did not hinder dye fluorescence | expression of GRP78 [6]: increase in expression of GRP78 | stabilization of PDI to thermal denaturation ([7]; 100 μM): does not stabilize PDI | phosphorylation of EIF2α [13]: did not induce phosphorylation of EIF2α | MMP9 expression [14]: decreased | MMP2 activity and secretion [15]: inhibit MMP2 activity and secretion | activity after competition with N-acetyl cysteine (NAC) [12]: significantly abolished
